Tests used:
[1] = molecular target: Ribosomal protein S6 kinase beta-1 (Homo sapiens, UniProt P23443); assay: Inhibition of human S6K1 using KKRNRTLTK peptide substrate by radiometric assay
[2] = Metabolic stability in human liver microsomes assessed as half life; type: ADME, Microsome
Summary of the method: (§1)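 Half-life in human or rat liver microsomes, reported as the mean of three experiments with errors within 30% of the mean.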

CYP2C9 = CYP2C9 (Homo sapiens, UniProt P11712); assay: Inhibition of human CYP2C9 using tolubutamide as substrate at 10 uM by cocktail inhibition assay; type: ADME; conditions: probe tolubutamide
CYP2C9, sequence (P11712 whole entry, canonical isoform): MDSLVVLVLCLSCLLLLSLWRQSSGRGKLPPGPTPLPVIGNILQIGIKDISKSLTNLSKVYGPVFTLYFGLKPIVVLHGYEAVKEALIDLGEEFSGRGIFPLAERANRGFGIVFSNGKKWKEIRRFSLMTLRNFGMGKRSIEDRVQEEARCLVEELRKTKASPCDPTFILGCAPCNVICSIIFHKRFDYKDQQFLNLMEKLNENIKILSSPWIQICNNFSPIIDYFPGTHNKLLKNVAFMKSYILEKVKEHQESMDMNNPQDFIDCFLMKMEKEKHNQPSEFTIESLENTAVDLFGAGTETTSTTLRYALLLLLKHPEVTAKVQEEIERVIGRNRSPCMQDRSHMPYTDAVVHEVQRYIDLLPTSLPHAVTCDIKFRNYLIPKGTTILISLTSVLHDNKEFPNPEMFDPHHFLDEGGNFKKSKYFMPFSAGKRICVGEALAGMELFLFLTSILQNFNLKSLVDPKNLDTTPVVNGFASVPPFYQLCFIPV
Summary of the method: (§2)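 Cocktail P450 assay measuring marker metabolism with and without 10 µM test compound: CYP1A2 phenacetin […] to acetaminophen, CYP2C9 tolbutamide to hydroxytolbutamide, CYP2D6 bufuralol to […], CYP3A4 midazolam to 1'-hydroxymidazolam. Each substrate was at about its Km. Isoform-specific inhibitors were run as system controls. Values are means of three experiments, with errors within 30% of the mean.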

[3] = Clearance in Sprague-Dawley rat at 1 mg/kg, iv measured upto 8 hrs by LC/MS/MS analysis; type: ADME, organism-based; conditions: in vivo
Summary of the method: (§3)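 Sprague Dawley rats were dosed with compound in a generic formulation at 1 mg mL-1, either 1 mg kg-1 iv into the femoral vein or 2 mg kg-1 by oral gavage. Blood was drawn at 5, 15, 30 min and 1, 2, 4, 6, 8 h into EDTA, and plasma was obtained by centrifugation. Plasma was precipitated with acetonitrile containing internal standard, then analysed by C18 LC-MS/MS (positive MRM) against internal-standard peak areas. Data were fitted with an IV bolus model.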

[4] = Volume of distribution in Sprague-Dawley rat at 1 mg/kg, iv measured upto 8 hrs by LC/MS/MS analysis; type: ADME, organism-based; conditions: in vivo; summary of the method: as §3
CYP1A2 = molecular target: T1, CYP1A2 (Homo sapiens, UniProt P05177); assay: Inhibition of human CYP1A2 using phenacetin as substrate at 10 uM by cocktail inhibition assay; type: ADME; conditions: probe phenacetin; summary of the method: as §2
T1 sequence (P05177 whole entry): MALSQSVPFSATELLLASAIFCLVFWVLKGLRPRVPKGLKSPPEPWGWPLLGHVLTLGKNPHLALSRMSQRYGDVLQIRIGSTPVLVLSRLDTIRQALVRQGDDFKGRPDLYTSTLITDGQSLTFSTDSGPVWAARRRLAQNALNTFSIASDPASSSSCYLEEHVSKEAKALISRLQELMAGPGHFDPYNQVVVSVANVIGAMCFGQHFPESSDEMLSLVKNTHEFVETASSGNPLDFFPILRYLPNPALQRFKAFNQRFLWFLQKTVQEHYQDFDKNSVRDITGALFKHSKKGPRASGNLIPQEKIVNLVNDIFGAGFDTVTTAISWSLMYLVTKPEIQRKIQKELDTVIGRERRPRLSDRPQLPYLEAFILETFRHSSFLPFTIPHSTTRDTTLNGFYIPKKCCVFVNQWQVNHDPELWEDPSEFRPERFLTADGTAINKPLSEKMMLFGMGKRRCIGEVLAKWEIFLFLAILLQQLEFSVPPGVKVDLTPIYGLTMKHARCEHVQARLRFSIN

[5] = Metabolic stability in rat liver microsomes assessed as half life; type: ADME, Microsome; summary of the method: as §1
[6] = Half life in Sprague-Dawley rat at 1 mg/kg, iv measured upto 8 hrs by LC/MS/MS analysis; type: ADME, organism-based; conditions: in vivo; summary of the method: as §3
[7] = Cmax in Sprague-Dawley rat at 2 mg/kg, po measured upto 8 hrs by LC/MS/MS analysis; type: ADME, organism-based; set-up: route oral, dose 2 mg/kg, time <=8; conditions: in vivo; summary of the method: as §3
[8] = Oral bioavailability in Sprague-Dawley rat at 2 mg/kg measured upto 8 hrs by LC/MS/MS analysis; type: ADME, organism-based; conditions: in vivo; summary of the method: as §3
CYP3A4 = CYP3A4 (Homo sapiens, UniProt P08684); assay: Inhibition of human CYP3A4 using midazolam as substrate at 10 uM by cocktail inhibition assay; type: ADME; conditions: probe midazolam; summary of the method: as §2
CYP3A4, sequence (P08684 whole entry): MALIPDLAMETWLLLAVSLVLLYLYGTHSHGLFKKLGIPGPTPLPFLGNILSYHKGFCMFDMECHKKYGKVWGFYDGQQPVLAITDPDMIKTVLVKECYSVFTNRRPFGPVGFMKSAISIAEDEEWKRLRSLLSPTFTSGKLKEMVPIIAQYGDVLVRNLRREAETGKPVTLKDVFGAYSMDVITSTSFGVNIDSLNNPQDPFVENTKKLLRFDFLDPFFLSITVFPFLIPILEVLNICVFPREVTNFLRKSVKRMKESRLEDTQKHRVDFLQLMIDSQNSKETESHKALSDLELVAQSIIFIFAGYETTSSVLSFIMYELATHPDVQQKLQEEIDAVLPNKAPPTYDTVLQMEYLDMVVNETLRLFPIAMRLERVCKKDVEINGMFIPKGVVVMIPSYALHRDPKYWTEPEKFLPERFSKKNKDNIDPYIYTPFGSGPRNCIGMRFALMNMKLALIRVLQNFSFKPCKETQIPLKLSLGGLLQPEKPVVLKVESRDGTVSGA

[9] = AUC in Sprague-Dawley rat at 1 mg/kg, iv measured upto 8 hrs by LC/MS/MS analysis; type: ADME, organism-based; set-up: route intravenous, dose 1 mg/kg, time <=8; conditions: in vivo; summary of the method: as §3
CYP2D6 = CYP2D6 (Homo sapiens, UniProt P10635); assay: Inhibition of human CYP2D6 using bufuralol as substrate at 10 uM by cocktail inhibition assay; type: ADME; conditions: probe bufuralol; summary of the method: as §2
CYP2D6, sequence (P10635 whole entry): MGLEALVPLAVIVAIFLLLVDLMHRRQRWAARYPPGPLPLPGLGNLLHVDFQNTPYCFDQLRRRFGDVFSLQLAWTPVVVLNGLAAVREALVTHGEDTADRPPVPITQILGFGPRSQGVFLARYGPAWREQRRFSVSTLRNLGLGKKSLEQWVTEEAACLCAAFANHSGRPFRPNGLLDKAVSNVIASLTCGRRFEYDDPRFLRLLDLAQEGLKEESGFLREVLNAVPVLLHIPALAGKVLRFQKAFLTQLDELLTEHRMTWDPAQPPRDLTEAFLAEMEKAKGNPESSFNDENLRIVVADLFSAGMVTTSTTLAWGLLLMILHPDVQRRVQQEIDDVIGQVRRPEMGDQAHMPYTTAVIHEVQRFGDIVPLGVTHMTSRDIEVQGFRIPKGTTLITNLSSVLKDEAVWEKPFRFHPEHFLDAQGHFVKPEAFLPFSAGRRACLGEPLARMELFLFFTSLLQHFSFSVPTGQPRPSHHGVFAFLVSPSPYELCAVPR

Ribosomal protein S6 kinase beta-1, sequence (P23443 whole entry): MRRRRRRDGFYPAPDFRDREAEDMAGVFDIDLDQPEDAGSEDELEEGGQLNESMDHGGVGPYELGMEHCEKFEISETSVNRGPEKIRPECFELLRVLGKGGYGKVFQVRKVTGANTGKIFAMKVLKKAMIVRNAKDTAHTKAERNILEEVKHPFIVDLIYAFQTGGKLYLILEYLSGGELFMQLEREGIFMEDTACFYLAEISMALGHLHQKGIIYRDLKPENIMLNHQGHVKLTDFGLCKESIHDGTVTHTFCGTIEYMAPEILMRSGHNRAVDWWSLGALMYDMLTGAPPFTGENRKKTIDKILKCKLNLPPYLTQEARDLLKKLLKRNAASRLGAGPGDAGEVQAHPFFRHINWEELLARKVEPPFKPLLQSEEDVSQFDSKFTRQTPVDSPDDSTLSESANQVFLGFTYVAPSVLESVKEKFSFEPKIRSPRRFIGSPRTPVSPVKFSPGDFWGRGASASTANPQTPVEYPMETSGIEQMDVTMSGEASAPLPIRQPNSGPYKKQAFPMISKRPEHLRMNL

IC50 [1] [nM] | half-life [2] [min] | inhibition at 10 µM (CYP2C9) [%] | clearance [3] [mL/min/kg] | Vd [4] [L/kg] | inhibition at 10 µM (CYP1A2) [%] | half-life [5] [min] | half-life [6] [min] | Cmax [7] [nM] | bioavailability [8] [%] | inhibition at 10 µM (CYP3A4) [%] | AUC at 8 h [9] [µM·h] | inhibition at 10 µM (CYP2D6) [%] | Compound
179 |  |  |  |  |  |  |  |  |  |  |  |  | O=C(Nc1ccc(-c2cn[nH]c2)cc1F)C1COc2ccccc2O1 (stereo not drawn)
56.7 | 23 | 63 | 28 | 0.7 | 42 | 17 | 28.2 | 670 | 25 | 38 | 1.6 | 40 | COc1ccc2c(c1)CC(C(=O)Nc1cc(F)c(-c3cn[nH]c3)c(F)c1)CO2 (stereo not drawn)
 |  |  |  | 0.8 |  |  |  | 600 | 23 |  | 1.5 |  | O=C(Nc1cc(F)c(-c2cn[nH]c2)c(F)c1)C1COc2ccccc2C1 (stereo not drawn)

Source: ChEMBL document CHEMBL4715684, “Computer-aided discovery of phenylpyrazole based amides as potent S6K1 inhibitors” (RSC Med Chem, 2020)
